Source: ChEMBL document CHEMBL1137302 (J Med Chem, 2006)
pEC50, pKi: −log10 of the molar value. Active and inactive are the calls of the source. The rule behind the calls is not given here.

Assays:
[1] = molecular target: Phosphodiesterase 4 (Homo sapiens) (UniProt P27815+Q08499+Q07343+Q08493); assay: Activity at PDE4 at 10 uM; assay type: protein assay
Summary of the method: (§1)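 Broad selectivity panel (over 70 receptors, ion channels and neuronal receptors, PDE1-6 included) run at a single 10 µM concentration.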

[2] = molecular target: D(2) dopamine receptor (Rattus norvegicus) (UniProt P61169); assay: Agonist activity at rat D2 receptor in HEK293 cells coexpressing G-alpha-qo5 by FLIPR relative to dopamine upto 10 uM; assay type: functional, cell-based
Summary of the method: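 Ca2+ flux by FLIPR in HEK cells cotransfected with the D2 receptor (human, ferret or rat) plus chimeric G protein Gqo5.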

[3] = Cmax in dog at 1 mg/kg, po; assay type: ADME, organism-based, Canis lupus familiaris; set-up: dose 1 mg/kg, route oral; details: in vivo
Summary of the method: (§2)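 Single 1 mg/kg dose given iv, sc or orally to Sprague-Dawley rats, dogs and monkeys; plasma concentrations followed over time (mean ± SEM, n = 3). Cmax, AUC, half-life, clearance and bioavailability calculated from the curves.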

[4] = molecular target: T1, D(4) dopamine receptor (Homo sapiens, UniProt P21917); assay: Displacement of [3H]A369508 from human D4 receptor expressed in HEK293 cell membrane; assay type: cell membranes
T1 sequence (P21917 whole entry): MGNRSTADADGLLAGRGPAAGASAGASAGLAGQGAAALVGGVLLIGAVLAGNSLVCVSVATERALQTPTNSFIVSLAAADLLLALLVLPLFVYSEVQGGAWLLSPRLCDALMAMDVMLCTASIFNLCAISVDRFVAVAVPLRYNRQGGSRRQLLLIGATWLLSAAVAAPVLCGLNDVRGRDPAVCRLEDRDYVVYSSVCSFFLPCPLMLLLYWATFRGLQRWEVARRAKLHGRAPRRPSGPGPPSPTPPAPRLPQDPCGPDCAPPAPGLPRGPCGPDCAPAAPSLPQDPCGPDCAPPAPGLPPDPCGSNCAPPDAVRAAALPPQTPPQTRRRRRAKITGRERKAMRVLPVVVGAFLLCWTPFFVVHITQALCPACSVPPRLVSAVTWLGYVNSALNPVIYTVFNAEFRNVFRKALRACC

[5] = Bioavailability in rat at 1 mg/kg, po; assay type: ADME, organism-based; details: in vivo; summary of the method: as §2
[6] = molecular target: Phosphodiesterase 6 (Homo sapiens) (UniProt Q13956+P18545+P35913+O43924+P16499+P51160); assay: Activity at PDE6 at 10 uM; assay type: protein assay; summary of the method: as §1
[7] = Effect on canine cardiac Purkinje fiber repolarization measured as prolongation of action potential duration at 1 ug/mL; assay type: functional, Canis lupus familiaris
Summary of the method: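 Canine Purkinje fibers impaled with 3 M KCl microelectrodes. Fibers accepted with resting potential below -80 mV and APD 300-500 ms. Paced at BCL 2 s, then 800 and 400 ms. Two ascending concentrations applied, each after 25 min equilibration. APD90 measured at all three rates.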

[8] = molecular target: hERG (Homo sapiens, UniProt Q12809); assay: Blockade of current at hERG expressed in HEK293 cells at 3 ug/mL; assay type: cell-based; details: HEK293 cells that express hERG
Summary of the method: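 hERG stably expressed in HEK293 cells; whole-cell voltage clamp. Pipette: K aspartate/KCl/EGTA/MgATP, pH 7.3. Bath: NaCl-based HEPES, pH 7.4. Compound dissolved in DMSO (≤0.1%), one concentration per cell. Steps to -25 to +50 mV for 3 s, then -50 mV for 4 s, from -80 mV every 15 s; tail current measured against DMSO vehicle.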

[9] = Agonist activity at ferret D4 receptor in HEK293 cells coexpressing G-alpha-qo5 by FLIPR; assay type: functional, cell-based, Mustela putorius furo; details: Mustela putorius
Summary of the method: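 HEK cells cotransfected with ferret D4 receptor and chimeric G protein Gqo5, with receptor activation read as a calcium flux signal on FLIPR. EC50 is the concentration giving half-maximal activation.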

[10] = AUC in dog at 1 mg/kg, po; assay type: ADME, organism-based, Canis lupus familiaris; set-up: dose 1 mg/kg, route oral; details: plasma; summary of the method: as §2
[11] = Bioavailability in dog at 1 mg/kg, po; assay type: ADME, organism-based, Canis lupus familiaris; details: in vivo; summary of the method: as §2
[12] = tested on: D(2) dopamine receptor (Mustela putorius furo); assay: Agonist activity at ferret D2 receptor in HEK293 cells coexpressing Galphaqo5 by FLIPR relative to dopamine upto 10 uM

Sequence of hERG (Q12809 whole entry): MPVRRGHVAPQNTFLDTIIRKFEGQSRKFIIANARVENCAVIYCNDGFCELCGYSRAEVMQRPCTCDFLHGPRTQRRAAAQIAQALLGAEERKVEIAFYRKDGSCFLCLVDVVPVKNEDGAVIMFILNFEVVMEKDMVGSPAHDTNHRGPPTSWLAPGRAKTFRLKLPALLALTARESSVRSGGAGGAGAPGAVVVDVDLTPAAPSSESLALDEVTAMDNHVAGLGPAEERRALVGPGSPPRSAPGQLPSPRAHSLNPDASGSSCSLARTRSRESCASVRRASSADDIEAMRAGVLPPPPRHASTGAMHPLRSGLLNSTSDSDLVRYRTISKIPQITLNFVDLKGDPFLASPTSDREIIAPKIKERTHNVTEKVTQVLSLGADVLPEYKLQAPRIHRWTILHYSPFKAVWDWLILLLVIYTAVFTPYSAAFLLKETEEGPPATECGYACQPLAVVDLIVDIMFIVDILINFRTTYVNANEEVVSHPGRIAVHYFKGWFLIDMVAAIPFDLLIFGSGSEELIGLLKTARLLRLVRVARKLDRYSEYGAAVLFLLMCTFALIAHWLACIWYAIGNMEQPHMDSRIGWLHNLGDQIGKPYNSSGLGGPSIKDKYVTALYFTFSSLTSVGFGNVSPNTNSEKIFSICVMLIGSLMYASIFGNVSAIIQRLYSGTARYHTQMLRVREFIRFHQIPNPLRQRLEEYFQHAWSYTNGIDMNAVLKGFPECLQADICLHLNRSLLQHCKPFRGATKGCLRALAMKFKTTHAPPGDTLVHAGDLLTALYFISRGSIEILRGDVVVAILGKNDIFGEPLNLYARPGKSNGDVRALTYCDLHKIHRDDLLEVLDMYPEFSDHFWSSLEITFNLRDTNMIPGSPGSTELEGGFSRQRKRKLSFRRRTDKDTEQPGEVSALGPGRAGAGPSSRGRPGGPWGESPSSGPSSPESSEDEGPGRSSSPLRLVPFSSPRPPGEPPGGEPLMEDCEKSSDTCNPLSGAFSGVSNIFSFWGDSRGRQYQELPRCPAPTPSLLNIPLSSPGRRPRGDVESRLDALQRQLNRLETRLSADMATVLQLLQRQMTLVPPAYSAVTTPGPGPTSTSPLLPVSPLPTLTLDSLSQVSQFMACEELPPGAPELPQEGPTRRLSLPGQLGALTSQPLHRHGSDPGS
Sequence of D(2) dopamine receptor (Rattus norvegicus) (P61169 whole entry): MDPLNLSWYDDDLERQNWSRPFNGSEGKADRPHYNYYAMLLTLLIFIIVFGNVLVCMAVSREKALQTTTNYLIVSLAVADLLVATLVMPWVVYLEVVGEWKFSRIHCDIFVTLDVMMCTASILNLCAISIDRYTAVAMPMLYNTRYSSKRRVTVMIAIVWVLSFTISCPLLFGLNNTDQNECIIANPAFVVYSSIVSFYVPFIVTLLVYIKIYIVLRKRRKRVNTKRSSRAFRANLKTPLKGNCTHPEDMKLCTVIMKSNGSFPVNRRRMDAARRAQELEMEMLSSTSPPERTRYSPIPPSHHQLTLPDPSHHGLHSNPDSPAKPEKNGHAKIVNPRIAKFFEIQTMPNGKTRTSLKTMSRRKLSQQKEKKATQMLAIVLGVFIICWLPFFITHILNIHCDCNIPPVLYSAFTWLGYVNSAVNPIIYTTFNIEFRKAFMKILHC

Activity [1]: inactive
Activity [2]: inactive
Cmax [3]: 1.42 µg/mL
pKi [4]: 5.84
bioavailability [5]: 68%
Activity [6]: inactive
pEC50 [9]: 6.80
AUC [10]: 4.28 µg·h/mL
bioavailability [11]: 85%
Activity [12]: inactive
SMILES: Cc1cccc(C(=O)NCN2CCC(c3cccc[n+]3[O-])CC2)c1
Activity [7]: 0.6%
inhibition at 3 ug/mL [8]: 14.5%
